Measurements reported in ChEMBL document CHEMBL1137651 (Antimicrob Agents Chemother, 2007).
≈ marks a conversion by molar mass, not a printed value. Calls of active or inactive are those of the source. No cut-off for these calls is given here.

Legend:
[1] = test system: Mycobacterium tuberculosis; test: Drug uptake in Mycobacterium tuberculosis H37Rv ATCC 2517-infected hollow fiber system based in vitro pharmacokinetic-pharmacodynamic tuberculosis model; type: ADME, organism-based
How it was run: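 Log-phase culture was adjusted to 10^6 CFU/ml in 7H9 broth held at 37°C or 0°C, then given 0, 2, 7 or 14 mg/liter drug. Samples taken at 0, 5, 15, 30 and 60 min were spun through silicone oil, and drug in the pellet was measured by LC-MS. Values at 0°C (cell-wall binding) were subtracted from those at 37°C. Cell volume was estimated from protein by BCA. Run in triplicate.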

[2] = test system: Mycobacterium tuberculosis; test: Post antibiotic effect against Mycobacterium tuberculosis H37Rv ATCC 2517 infected hollow fiber system based in vitro pharmacokinetic-pharmacodynamic tuberculosis model at 2 mg/L administered for 7 hrs; type: functional
How it was run: (§1)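 Broth cultures grown 4 days were exposed at 10^6 CFU/ml to the stated concentration and duration. They were then washed twice by centrifugation (2,000 x g, 10 min) and resuspended in fresh broth, shaken at 37°C in 5% CO2, and sampled every other day for agar counts. PAE equals the time for exposed cultures to grow 1 log10 CFU/ml minus that for controls. The study was performed twice.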

[3] = test system: Mycobacterium tuberculosis; test: Antimycobacterial activity against drug-sensitive Mycobacterium tuberculosis H37Rv ATCC 2517-infected hollow fiber system based in vitro pharmacokinetic-pharmacodynamic tuberculosis model assessed as sigmoidicity constant for microbial killing; type: functional
Homo sapiens [4] = test: fAUC (0 to 168 hrs) in Mycobacterium tuberculosis H37Rv ATCC 2517-infected patient serum at 2100 mg, po administered twice a week; type: ADME, organism-based; details: in vivo
[5] = test system: Mycobacterium tuberculosis; test: microbe, parasite or virus in culture
Homo sapiens [6] = test: fAUC (0 to 168 hrs) in Mycobacterium tuberculosis H37Rv ATCC 2517-infected patient serum at 4200 mg, po administered once a week; type: ADME, organism-based; details: in vivo
[7] = test system: Mycobacterium tuberculosis; test: Antimycobacterial activity against drug-sensitive Mycobacterium tuberculosis H37Rv ATCC 2517-infected hollow fiber system based in vitro pharmacokinetic-pharmacodynamic tuberculosis model assessed as concentration needed to achieve 50% effect on maximal growth rate; type: functional
[8] = AUC (0 to 168 hrs) in Mycobacterium tuberculosis H37Rv ATCC 2517-infected hollow fiber system based in vitro pharmacokinetic-pharmacodynamic tuberculosis model; type: ADME; parameters: time < 168 hr
How it was run: (§2)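 Samples were cleaned up by solid-phase extraction and quantified by LC-MS (C18 column, 25 mM ammonium acetate/acetonitrile 58:42).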

Homo sapiens [9] = test: fCmax in Mycobacterium tuberculosis H37Rv ATCC 2517-infected patient serum at 4200 mg, po administered once a week; type: ADME, organism-based; details: in vivo
[10] = test system: Mycobacterium tuberculosis; test: Antimycobacterial activity against drug-sensitive Mycobacterium tuberculosis H37Rv ATCC 2517-infected hollow fiber system based in vitro pharmacokinetic-pharmacodynamic tuberculosis model assessed as rate constant for maximal bacterial growth; type: functional
[11] = AUC in Mycobacterium tuberculosis H37Rv ATCC 2517-infected hollow fiber system based in vitro pharmacokinetic-pharmacodynamic tuberculosis model at 7 mg/L for 1 hr; type: ADME
[12] = AUC (0 to 168 hrs) in Mycobacterium tuberculosis H37Rv ATCC 2517-infected hollow fiber system based in vitro pharmacokinetic-pharmacodynamic tuberculosis model administered at dose simulating 4200 mg once weekly schedule; type: ADME; parameters: time < 168 hr, dose 4200 mg; how it was run: as §2
[13] = test system: Mycobacterium tuberculosis; test: Antimycobacterial activity against drug-sensitive Mycobacterium tuberculosis H37Rv ATCC 2517-infected hollow fiber system based in vitro pharmacokinetic-pharmacodynamic tuberculosis model assessed as sigmoidicity constant for drug effect on microbial growth; type: functional
Homo sapiens [14] = test: fCmax in Mycobacterium tuberculosis H37Rv ATCC 2517-infected patient serum at 2100 mg, po administered twice a week; type: ADME, organism-based; details: in vivo
Homo sapiens [15] = test: fCmax in Mycobacterium tuberculosis H37Rv ATCC 2517-infected patient serum at 600 mg/day, po; type: ADME, organism-based
[16] = test system: Mycobacterium tuberculosis; test: Antimycobacterial activity against Mycobacterium tuberculosis H37Rv ATCC 2517 infected in hollow fiber system based in vitro pharmacokinetic-pharmacodynamic tuberculosis model assessed as microbial killing administered at simulated dose of 4200 mg, po once weekly; type: functional, organism-based
How it was run: (§3)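 Hollow-fiber model at 37°C with 5% CO2. […] Schedules were daily for 7 days, twice weekly (day 0 and 3.5) or once weekly, plus an untreated control. Peripheral samples were taken daily for 7 days, saline-washed twice and plated on 7H10 agar; kill is relative to baseline.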

[17] = Clearance in Mycobacterium tuberculosis H37Rv ATCC 2517-infected hollow fiber system based in vitro pharmacokinetic-pharmacodynamic tuberculosis model; type: ADME, organism-based
[18] = AUC in Mycobacterium tuberculosis H37Rv ATCC 2517-infected hollow fiber system based in vitro pharmacokinetic-pharmacodynamic tuberculosis model at 14 mg/L for 0.5 hrs; type: ADME
[19] = test system: Mycobacterium tuberculosis; test: Post antibiotic effect against Mycobacterium tuberculosis H37Rv ATCC 2517 infected hollow fiber system based in vitro pharmacokinetic-pharmacodynamic tuberculosis model at 7 mg/L administered for 1 hr; type: functional; how it was run: as §1
[20] = test system: Mycobacterium tuberculosis; test: Antimycobacterial activity against drug-sensitive Mycobacterium tuberculosis H37Rv ATCC 2517-infected hollow fiber system based in vitro pharmacokinetic-pharmacodynamic tuberculosis model assessed as rate constant for maximal bacterial kill; type: functional
[21] = test system: Mycobacterium tuberculosis; test: Antimycobacterial activity against drug-sensitive Mycobacterium tuberculosis H37Rv ATCC 2517-infected hollow fiber system based in vitro pharmacokinetic-pharmacodynamic tuberculosis model assessed as concentration needed to achieve 50% maximal killing rate; type: functional
[22] = test system: Mycobacterium tuberculosis; test: Antimycobacterial activity against Mycobacterium tuberculosis H37Rv ATCC 2517 infected in hollow fiber system based in vitro pharmacokinetic-pharmacodynamic tuberculosis model assessed as microbial killing administered at simulated dose of 600 mg/day for 7 days; type: functional; how it was run: as §3
[23] = AUC (0 to 168 hrs) in Mycobacterium tuberculosis H37Rv ATCC 2517-infected patient serum at 600 mg/day, po; type: ADME, organism-based, Plasma; parameters: time < 168 hr, dose 600 mg/day, route oral; details: human
[24] = test system: Mycobacterium tuberculosis; test: Post antibiotic effect against Mycobacterium tuberculosis H37Rv ATCC 2517 infected hollow fiber system based in vitro pharmacokinetic-pharmacodynamic tuberculosis model at 14 mg/L administered for 0.5 hrs; type: functional; how it was run: as §1
[25] = test system: Mycobacterium tuberculosis; test: Antimycobacterial activity against Mycobacterium tuberculosis H37Rv ATCC 2517 infected in hollow fiber system based in vitro pharmacokinetic-pharmacodynamic tuberculosis model assessed as microbial killing administered at simulated dose of 2100 mg, po twice weekly; type: functional, organism-based; how it was run: as §3
[26] = test system: Mycobacterium tuberculosis; test: Post antibiotic effect against Mycobacterium tuberculosis H37Rv ATCC 2517 infected hollow fiber system based in vitro pharmacokinetic-pharmacodynamic tuberculosis model at 7 mg/L administered for 2 hrs; type: functional
Homo sapiens [27] = test: fAUC (0 to infinity) in Mycobacterium tuberculosis H37Rv ATCC 2517-infected patient serum at 600 mg/day, po; type: ADME, organism-based
[28] = AUC in Mycobacterium tuberculosis H37Rv ATCC 2517-infected hollow fiber system based in vitro pharmacokinetic-pharmacodynamic tuberculosis model at 7 mg/L for 2 hrs; type: ADME
[29] = AUC in Mycobacterium tuberculosis H37Rv ATCC 2517-infected hollow fiber system based in vitro pharmacokinetic-pharmacodynamic tuberculosis model at 2 mg/L for 7 hrs; type: ADME

For CO[C@H]1/C=C/O[C@@]2(C)Oc3c(C)c(O)c4c(O)c(c(/C=N/N5CCN(C)CC5)c(O)c4c3C2=O)NC(=O)/C(C)=C\C=C\[C@H](C)[C@H](O)[C@@H](C)[C@@H](O)[C@@H](C)[C@H](OC(C)=O)[C@@H]1C [RIFAMPIN], the Drug uptake [1] was “Dose-dependent effect”, the PAE [2] was 5.2 days and the Hk [3] was 1.388. It also gave a fAUC (Homo sapiens [4]) of 112000 ng·h/mL, an MIC90 [5] of 0.125 µg/mL (≈ 0.152 µM) and a fAUC (Homo sapiens [6]) of 112000 ng·h/mL. It also gave a C50g [7] of 1932 mg/L, an AUC(0-t) at 168 h [8] of 122000 ng·h/mL and a fCmax (Homo sapiens [9]) of 14 mg/L. It also gave a Kgmax [10] of 9.756 ×10⁻³ log10CFU/ml/hr, an AUC at 1 h, 7 mg/L [11] of 7000 ng·h/mL and an AUC(0-t) at 168 h [12] of 14000 ng·h/mL. The Hg [13] was 0.361, the fCmax (Homo sapiens [14]) was 7 mg/L and the fCmax (Homo sapiens [15]) was 2 mg/L. The Activity [16] was “Active”, the CL [17] was 99 L/h and the AUC at 0.5 h, 14 mg/L [18] was 7000 ng·h/mL. The PAE [19] was 12 days, the Kkmax [20] was 15.829 ×10⁻³ log10CFU/ml/hr and the C50k [21] was 7.652 mg/L. It also gave a CFU [22] of 1.95 mL⁻¹, an AUC at 168 h [23] of 112000 ng·h/mL and a PAE [24] of 19.3 days. The Activity [25] was “Active”, the PAE [26] was 12.9 days and the fAUC (Homo sapiens [27]) was 16000 ng·h/mL. The AUC at 2 h, 7 mg/L [28] was 14000 ng·h/mL and the AUC at 7 h, 2 mg/L [29] was 14000 ng·h/mL.
